Reference: ChEMBL document CHEMBL1127484, “5-Aryl-3-(alkylthio)-4H-1,2,4-triazoles as selective antagonists of strychnine-induced convulsions and potential antispastic agents” (J Med Chem, 1994)

How the values were obtained:
Mus musculus [1] = assay: Effective dose required for antagonist activity against strychnine induced seizures in mice when administered intraperitoneally; format: functional; conditions: ip
Procedure, shortened: (§1)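 CD-1 male mice (18–26 g), groups of 5 or 10, housed individually, dosed ip in distilled H2O or H2O/Tween 80. Convulsant given 30 min later. Strychnine sulfate 2.7 mg/kg ip: protection = no tonic extension >15 min. MES 50 mA, 0.2 s, corneal: no tonic hind-limb extension. PTZ 60 mg/kg iv: no clonic seizures for 2 min. MPA 100 mg/kg iv: no seizures for 5 min. ED50 by quantal analysis from ≥4 doses, ≥10 mice each.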

Mus musculus [2] = assay: Effective dose required for antagonist activity against pentylenetetrazole-induced seizures in mice when administered intraperitoneally; Range is 25-50; format: functional; conditions: ip; procedure, shortened: as §1
Mus musculus [3] = assay: Effective dose required for antagonist activity against maximal electroshock induced seizures in mice when administered intraperitoneally; format: functional; conditions: ip; procedure, shortened: as §1
[4] = Dose encompassing the 50% lethal effect was recorded when administered intraperitoneally in mice; format: ADME, organism-based; conditions: mouse, in vivo, ip
Procedure, shortened: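 Deaths were recorded over the 7 days after dosing. The estimated LD50 was taken as the dose range spanning 50% lethality.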

Mus musculus [5] = assay: Effective dose required for antagonist activity against 3-mercaptopropionic-acid-induced seizures in mice when administered intraperitoneally; Range is 50-100; format: functional; conditions: ip; procedure, shortened: as §1
Mus musculus [6] = assay: Effective dose required for antagonist activity against 3-mercaptopropionic-acid induced seizures in mice when administered intraperitoneally; format: functional; conditions: ip; procedure, shortened: as §1
Mus musculus [7] = assay: Effective dose required for antagonist activity against strychnine induced seizures in mice when administered intraperitoneally; Range is 32-50; format: functional; conditions: ip; procedure, shortened: as §1
Mus musculus [8] = assay: Effective dose required for antagonist activity against pentylenetetrazole-induced seizures in mice when administered intraperitoneally; format: functional; conditions: ip; procedure, shortened: as §1

Row | Structure (SMILES) | ED50 (Mus musculus [1]) [mg/kg] | ED50 (Mus musculus [2]) [mg/kg] | ED50 (Mus musculus [3]) [mg/kg] | LD50 [4] [mg/kg] | ED50 (Mus musculus [5]) [mg/kg] | ED50 (Mus musculus [6]) [mg/kg] | ED50 (Mus musculus [7]) [mg/kg] | ED50 (Mus musculus [8]) [mg/kg]
1 | CCn1c(SC)nnc1-c1ccc(Cl)cc1 | 26.7 | 50 | > 50 | > 800 | 100 |  |  | 
2 | Cn1c(-c2cccs2)nnc1[S+](C)[O-] (stereo not given) |  |  | > 200 | > 800 |  | > 200 | 50 | > 200
